# Shown are actives, neighbours in structure and some others; about 2% of the full set was active somewhere.
# TDP2 inh – TDP2 (human) inhibition, absorbance primary screen. recombinant TDP2, T5PNP hydrolysis, p-nitrophenol absorbance 415 nm. O95551. 370,000 tested, 0.34% active. inhibition, % at 12.8 µM;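 active means inhibition above the mean of all tested compounds plus 3 SD, set per campaign, cut at about 25% in these data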
# Target sequence (O95551 whole entry, looked up): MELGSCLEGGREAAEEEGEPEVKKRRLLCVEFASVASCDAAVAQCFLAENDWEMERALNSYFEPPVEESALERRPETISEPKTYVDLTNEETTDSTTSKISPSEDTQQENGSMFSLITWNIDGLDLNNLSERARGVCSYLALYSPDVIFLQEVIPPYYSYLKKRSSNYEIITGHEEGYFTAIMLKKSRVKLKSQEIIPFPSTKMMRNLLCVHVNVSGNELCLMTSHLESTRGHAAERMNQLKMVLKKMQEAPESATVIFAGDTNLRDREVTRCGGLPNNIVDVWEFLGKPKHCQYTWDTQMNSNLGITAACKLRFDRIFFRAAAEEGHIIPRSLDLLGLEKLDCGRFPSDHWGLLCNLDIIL
#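 Assay system: recombinant human TDP2 / Reagent: T5PNP substrate at 5 mM, a TopII-DNA adduct mimic / Measured by: epi absorbance from released p-nitrophenol / Evaluation: % inhibition relative to enzyme-containing and enzyme-free wells / Control set: enzyme-free and DMSO wells / Replicates: each compound tested once, singlicate / Schedule: enzyme reaction with compound for 2 h at 37 °C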
# ABHD4 inh – inhibitors of mouse ABHD4; Q8VD66; purified mABHD4, FP-Rh probe fluorescence polarization; inhibition, % at 8.92 µM; 370,000 tested, 0.54% active; AID 720543;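 active means inhibition exceeding the mean over every tested compound plus 3 SD, cut at about 30% in these data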
# Target sequence (Q8VD66 whole entry, looked up): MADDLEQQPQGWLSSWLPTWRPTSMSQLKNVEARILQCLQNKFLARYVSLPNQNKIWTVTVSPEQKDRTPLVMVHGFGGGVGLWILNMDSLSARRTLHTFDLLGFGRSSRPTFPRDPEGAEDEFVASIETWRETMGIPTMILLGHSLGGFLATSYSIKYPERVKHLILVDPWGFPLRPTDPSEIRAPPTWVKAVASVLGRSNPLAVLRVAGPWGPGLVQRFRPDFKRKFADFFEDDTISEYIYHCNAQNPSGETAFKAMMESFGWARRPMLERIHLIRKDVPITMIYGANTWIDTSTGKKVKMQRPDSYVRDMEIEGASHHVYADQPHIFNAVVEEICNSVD
#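 Material: mouse ABHD4 enzyme, wild type; Benchmarks: S159A mutant high control, sample median low control; Buffer or medium: HEPES pH 7.0, NaCl, Pluronic buffer; Signal: fluorescence polarization; Read-out: percent inhibition of probe binding, normalized to plate controls; Timing: pre-incubation 45 min, probe exposure 60 min, at 25 °C; Dosing: 8.92 µM, single dose.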
# SIAE primary – human SIAE inhibition, primary screen | SIAE FP-Rh probe binding, fluorescence polarization | inhibition, % at 9.66 µM | 370,000 tested, 0.69% active | Q9HAT2;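 active means inhibition above a cutoff: mean of compounds within the control limits plus 3 SD of those, cut at about 17% in these data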
# TCR-CD3 inh – inhibitors of human TCR-CD3 interaction; TAMRA-labeled TCR probe fluorescence, biochemical; inhibition, % at 9.4 µM; 360,000 tested, 0.37% active;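 further: recombinant mutant TCR 2C K166C tagged with TAMRA read by polarization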
# PAD4 FP inh – inhibitors of human PAD4. inhibition, % at 6.36 µM. recombinant PAD4, RCA probe fluorescence polarization. Q9UM07. AID 485272. 330,000 tested, 0.41% active;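 active means percent inhibition above a cutoff equal to the mean of all tested compounds plus 3 SD, cut at about 15% in these data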
# HTRA1 inh – blocks human HTRA1 serine peptidase. recombinant HTRA1, FP-rhodamine activity-based probe, fluorescence polarization. inhibition, % at 5.96 µM. 340,000 tested, 0.5% active; in the data active means inhibition above about 36%
# HTRA1 inh conf – HTRA1 (human) inhibition, confirmation. 1,600 tested, 66% active. AID 540248. inhibition, % at 5.96 µM. recombinant HTRA1, FP-rhodamine activity-based probe, fluorescence polarization. shares compounds with HTRA1 inh;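 active means mean inhibition over three repeats above a set limit taken from the earlier primary screen, cut at about 37% in these data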;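 further: inhibitors block probe binding so polarization drops and inhibition rises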
# BSA probe FL – counter-screen for TCR-CD3 interaction inhibitors: BSA probe. shares compounds with TCR-CD3 inh. TAMRA-labeled BSA probe fluorescence counterscreen. inhibition, % at 9.4 µM. 1,200 tested, 10% active. AID 652035; in the data active means inhibition above about 23%
# TCR-CD3 conf – TCR-CD3 interaction inhibition, confirmation | shares compounds with TCR-CD3 inh | TAMRA-labeled TCR probe fluorescence binding assay | inhibition, % at 9.4 µM | 1,200 tested, 48% active
# ABHD4 confirm – ABHD4 (mouse) inhibition, FP confirmation | shares compounds with ABHD4 inh | purified mABHD4, FP-Rh probe fluorescence polarization | inhibition, % at 8.92 µM | 1,800 tested, 55% active | AID 720658;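 active means mean inhibition across replicates above the hit cutoff set in the primary screen, cut at about 30% in these data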
# A number is an active result; i = inactive; nt = no result shown; ! = not active in a repeat. Unless noted, no stated cut-off is given here; in the data, active means inhibition above about 19%; inactive means the rest.
SMILES,TDP2 inh,ABHD4 inh,SIAE primary,TCR-CD3 inh,PAD4 FP inh,HTRA1 inh,HTRA1 inh conf,ABHD4 confirm,others
Fc1cccc(Cl)c1CNc1ccc(N2CCCC2)cc1,i,31.5,i,i,i,47.4,i,49.1,
CC1=NN(c2ccccc2)C(=O)/C1=C\C=C\c1ccccc1,i,i,i,i,i,nt,nt,nt,
Oc1ccc(-c2csc(Nc3ccccn3)n2)cc1O,i,31.3,i,i,i,64.3,79.6,39.9,
Nc1nc(-c2ccccc2)c(N=Nc2cccc3ccccc23)s1,i,48.7,i,i,i,76.0,80.5,58.5,
O=[N+]([O-])c1cc2no[n+]([O-])c2cc1N1CCCCC1,i,55.2,i,i,nt,76.8,i,50.8,
Cc1[nH]n2c(=O)cc(-c3ccc([N+](=O)[O-])cc3)nc2c1-c1ccccc1,i,48.0,i,i,i,40.2,87.4,72.0,
Cc1cc(SCC(=O)c2ccc(O)c(O)c2)nc2ccccc12,i,38.5,i,29.3,i,53.7,69.2,i,BSA probe FL=i;TCR-CD3 conf=24.4
O=C1CC(c2ccc3c(c2)OCO3)N=C2N(Cc3ccc4c(c3)OCO4)C/C(=C/c3ccccc3)N12 (centres undefined),i,i,i,nt,nt,nt,nt,nt,
CCC(=O)NC(c1cccs1)c1cc([N+](=O)[O-])c2cccnc2c1O (centres undefined),i,i,i,i,i,i,nt,nt,
O=C1c2ccccc2C(c2nnnn2-c2ccc3c(c2)OCCO3)N1Cc1ccc2c(c1)OCO2 (centres undefined),i,i,i,i,nt,nt,nt,nt,
O=C(N/N=C/c1cc(Br)c(O)c(Br)c1O)c1ccc2c(c1)OCCO2,i,49.1,i,24.5,i,43.8,41.3,58.1,BSA probe FL=i;TCR-CD3 conf=20.3
CNc1ccc(Br)cc(C(=O)/C=C/c2ccc3c(c2)OCO3)c1=O,i,39.7,i,i,i,43.9,i,43.8,
Nc1[nH]n(-c2ccccc2)c(=O)c1N=Nc1ccc2ncsc2c1,i,48.0,i,i,i,36.3,i,65.1,
COc1ccc(OC)c(Nc2nc(-c3sc(NC(=O)CC(C)C)nc3C)cs2)c1,i,34.9,i,i,i,37.1,i,54.5,
O=C(c1ccc2c(c1)C(=O)N(CCCO)C2=O)c1ccc2c(c1)C(=O)N(CCCO)C2=O,i,i,i,i,i,i,nt,nt,
COc1ccc(CCC[C@@H](CCC(=O)N(c2ccccc2)c2ccccc2)CCc2ccccc2)cc1,i,i,i,nt,nt,nt,nt,nt,
O=C1NC(=Nc2ccc(O)cc2)S/C1=C\C=C\c1ccco1,i,i,i,i,i,i,nt,nt,
O=[N+]([O-])c1ccc(NCCCN2CCC(C(O)(c3ccccc3)c3ccccc3)CC2)cc1,i,i,i,nt,nt,nt,nt,nt,
CN(Cc1ccccc1)C(=O)c1cccc(NC(=O)C2CCCN(C(=O)OC(C)(C)C)C2)c1 (centres undefined),i,i,i,i,i,i,nt,nt,
Fc1cccc(F)c1C(Nc1nncs1)Nc1nncs1,i,i,i,i,nt,nt,nt,nt,
Cc1oc2c(O)c(O)ccc2c(=O)c1-c1ccc(Cl)cc1,i,41.3,i,i,i,69.0,91.3,i,
CCOC(=O)C1=NNC(C(=O)c2ccccc2)C1c1ccc(Cl)cc1 (centres undefined),i,i,i,i,i,i,nt,nt,
CCCCNC(=O)N1CCCC1C(=O)Nc1cccc(OC)c1 (centres undefined),i,i,i,nt,nt,nt,nt,nt,
Oc1ccccc1N=Cc1c(O)ccc2ccccc12,i,44.6,i,28.7,nt,63.3,77.6,44.6,BSA probe FL=i;TCR-CD3 conf=37.0
Nc1nc(-c2ccccc2)c(N=Nc2ccccc2Cl)s1,i,46.3,i,i,i,73.1,115.2,75.7,
SMILES,TDP2 inh,ABHD4 inh,SIAE primary,TCR-CD3 inh,PAD4 FP inh,HTRA1 inh,HTRA1 inh conf,ABHD4 confirm,others
Nc1scc2c(C(=O)N/N=C/c3ccc(Cl)cc3)nn(-c3ccccc3)c(=O)c12,i,43.9,i,i,i,41.2,i,i,
O=C1CCC[C@H]2C[C@H](NCc3cccs3)CC[C@]23CCCN13,i,i,i,nt,nt,nt,nt,nt,
O=c1cc2oc3cc(O)c(O)cc3c(-c3ccccc3[N+](=O)[O-])c-2cc1O,i,53.0,i,101.5,i,58.5,68.2,55.3,BSA probe FL=i;TCR-CD3 conf=83.5
NC(=NCCCCCCN=C(N)/N=C(\N)Nc1ccc(Cl)cc1)/N=C(\N)Nc1ccc(Cl)cc1,i,45.8!,i,i,i,42.4!,45.3,39.7,
Oc1ccc(/C=N/Nc2cc(N3CCCC3)nc(N3CCCC3)n2)cc1O,i,35.4,21.9,33.0,i,57.8,140.0,39.7,
N#C/C(=C\c1ccc(O)c(O)c1)C(=O)NCCCc1ccccc1,i,33.7,i,i,i,65.6,76.9,52.3,
O=C(COC(=O)c1c2c(nc3ccccc13)/C(=C/c1cccc([N+](=O)[O-])c1)CCC2)NC1CCS(=O)(=O)C1 (centres undefined),i,i,i,i,i,i,nt,nt,
O=Cc1cc(N=Nc2ccccc2Cl)ccc1O,i,29.9,i,i,i,38.3,54.1,35.2,
O=c1c2ccccc2nc(COc2ccccc2)n1/N=C/c1ccc(O)c(O)c1,i,36.0,i,i,i,71.7,81.6,i,
Cc1ccnc(Nc2nc(-c3ccc(O)c(O)c3)cs2)c1,i,42.0,i,i,i,73.5,85.1,47.2,
Cc1ccc(Sc2ccc([N+](=O)[O-])cc2[N+](=O)[O-])nc1,i,i,i,i,i,i,nt,nt,
Cc1ccc(CN2CCN(c3cccc4[nH]ccc34)CC2)cc1,i,i,i,i,i,i,nt,nt,
CCOc1ccc2[nH]c3ncccc3c(=O)c2c1,i,i,i,i,i,i,nt,nt,
Cc1ccc(OCCOc2ccc(Cl)cc2Cl)c(Br)n1,i,i,i,nt,nt,nt,nt,nt,
COc1ccc(NS(=O)(=O)c2cc(N)ccc2N2CCOCC2)cc1,i,i,i,i,i,i,nt,nt,
CC(C)(C)OC(=O)C1[C@H](O)C=CC[C@H]1S(=O)c1ccccc1 (some centres undefined),i,i,i,nt,nt,nt,nt,nt,
C[C@H]1[C@@H](N(C)CC2CCCCC2)CC[C@@]23CCCN2C(=O)CCC[C@@H]13,i,i,i,nt,nt,nt,nt,nt,
